Bioassay records from PubChem.
Hits are enriched below; roughly 2.5% of the tested compounds scored in any of these assays.
ABHD4 inh – ABHD4 inhibitors, primary screen, biochemical, fluorescence polarization, mouse; purified mABHD4, FP-Rh probe fluorescence polarization; inhibition, % at 8.92 µM; 0.54% of 370,000 active; AID 720543, 2013;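 active = inhibition exceeding the mean over every tested compound plus 3 SD, cut at about 30% in these data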;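 note: 0% = plate median of compound wells and 100% = S159A mutant with DMSO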
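System: mouse ABHD4 enzyme, wild type / Medium: HEPES pH 7.0, NaCl, Pluronic buffer / Reagent: FP-Rh activity-based fluorescent probe / Control set: S159A mutant high control, sample median low control / Detection: fluorescence polarization with parallel and perpendicular emission, 525/598 nm / Schedule: 45 min + 60 min at 25 °C / Compound dosing: 8.92 µM, single dose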
PRMT1 FP inh – PRMT1 methyltransferase inhibitors, primary screen, biochemical, fluorescence polarization | Protein arginine N-methyltransferase 1 (Homo sapiens), Q99873 | recombinant PRMT1, activity-based probe fluorescence polarization | inhibition, % at 2.79 µM | 1.3% of 370,000 active | AID 652257, 2013;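 active = inhibition above about 21% made by adding two undisclosed values, limit read from the data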
Target sequence (Q99873 whole entry, looked up): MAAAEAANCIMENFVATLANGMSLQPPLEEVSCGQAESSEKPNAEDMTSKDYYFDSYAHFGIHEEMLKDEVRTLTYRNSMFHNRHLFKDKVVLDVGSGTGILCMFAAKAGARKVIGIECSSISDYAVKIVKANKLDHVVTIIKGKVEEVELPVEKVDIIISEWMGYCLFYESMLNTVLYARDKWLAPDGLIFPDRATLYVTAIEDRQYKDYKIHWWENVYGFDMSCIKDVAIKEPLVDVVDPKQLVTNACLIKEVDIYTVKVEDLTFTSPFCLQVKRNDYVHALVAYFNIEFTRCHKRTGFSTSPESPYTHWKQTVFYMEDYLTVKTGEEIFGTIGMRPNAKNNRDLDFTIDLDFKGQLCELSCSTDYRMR
SIAE primary – human SIAE inhibitors, primary screen, biochemical, fluorescence polarization, FP-Rh probe, 1536-well HTS; SIAE FP-Rh probe binding; 0.69% of 370,000 active; Sialate O-acetylesterase (Homo sapiens), Q9HAT2; inhibition, % at 9.66 µM; AID 1053197, 2014;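 active = inhibition above a cutoff: mean of compounds within the control limits plus 3 SD of those, cut at about 17% in these data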;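 note: 0% = plate median of compound wells and 100% = probe without SIAE protein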
TCR-CD3 inh – inhibitors of human TCR-CD3 interaction, primary screen, biochemical, fluorescence, TAMRA-labeled TCR probe; 0.37% of 360,000 active; inhibition, % at 9.4 µM; T-cell receptor (TCR); in the data active = inhibition above about 19%;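 note: recombinant mutant TCR 2C K166C tagged with TAMRA read by polarization; 0% = receptor in buffer alone and 100% = receptor with positive control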
HTRA1 inhibitor – HTRA1 serine protease inhibitors, primary screen, biochemical, fluorescence polarization, HTS | 0.5% of 340,000 active | inhibition, % at 5.96 µM | Q92743 | recombinant HTRA1, FP-rhodamine activity-based probe; in the data active = inhibition above about 36%;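 note: 0% = enzyme with DMSO and 100% = wells lacking enzyme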
PRMT1 inh conf – PRMT1 methyltransferase inhibitors, confirmation, biochemical, fluorescence polarization, triplicate | shares compounds with PRMT1 FP inh | recombinant His-PRMT1, activity-based probe fluorescence polarization | inhibition, % at 2.79 µM | 42% of 3,300 active | AID 687036, 2013;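 active = mean inhibition across replicates above the hit cutoff derived for the earlier primary screen, cut at about 22% in these data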
Starred values were filed as active, the others as inactive; . = no result shown.

SMILES	ABHD4 inh	PRMT1 FP inh	SIAE primary	TCR-CD3 inh	HTRA1 inhibitor	PRMT1 inh conf
CC(C)N1C(=O)S/C(=C\c2ccc(-c3ccc(Cl)c(C(=O)O)c3)o2)C1=O	26	52*	-4	-3	-17	8
O=c1c2ccccc2[nH]c2ccc(F)cc12	1	1	-4	7	-5	.
COc1ccc(-n2c(COc3ccccc3)nnc2SCC(=O)Nc2ccc3c(c2)OCCO3)cc1	-7	0	-1	.	.	.
CC(C)(C)C(=O)NCC12C=CC(O1)C1C(=O)N(c3ccccc3)C(=O)C12 (centres undefined)	13	81*	-1	-3	8	56*
CCOC(=O)[C@@]12CN(C(=O)OC(C)(C)C)CC=C1N(Cc1ccc(OC)cc1)C(=O)[C@H]2CC(=O)NCc1ccc(C)o1	7	8	8	.	.	.
O=C(Nc1ccc(F)cc1F)C1CCCN1S(=O)(=O)c1cccnc1 (centres undefined)	1	4	-1	.	.	.
NC(CSS(=O)(=O)O)=NCCC12CC3CC(CC(O)(C3)C1)C2	3	41*	-3	5	4	44*
CC(=O)Nc1ccc2c(=O)n(-c3ccccc3)sc2c1	3	86*	8	4	-1	91*
CSc1ccc(C=NNC(=O)c2cc(-c3ccc(Cl)cc3)n[nH]2)cc1	-2	-3	-5	.	.	.
Cc1cccn2c(=O)c3cc(C#N)c(=NC(=O)c4ccncc4)n(CCCOC(C)C)c3nc12	1	26*	-1	-4	0	2
CC(=O)NC(c1cc(F)c2cccnc2c1O)C1CC1 (centres undefined)	2	0	-1	1	16	.
Cc1ccc(/C=C/C(=O)OCC(=O)N(C)c2c(N)n(Cc3ccccc3)c(=O)[nH]c2=O)o1	-5	44*	0	-10	6	-1
O=C(O)CSC1CC(=O)N(c2ccc(F)cc2)C1=O (centres undefined)	-10	26*	-4	-2	-1	1
C[C@@H]1O[C@@H](OC[C@H]2O[C@@H](Oc3cc(O)c4c(=O)cc(-c5ccc(O)c(O)c5)oc4c3)[C@H](O)[C@@H](O)[C@@H]2O)[C@H](O)[C@H](O)[C@H]1O	.	.	.	.	20	.
CN(c1cccnc1)c1ccc(NC(=O)Cc2c[nH]c3ccccc23)cc1-c1cccnc1F	17	2	11	9	.	.
S=c1[nH]nc(-c2cc3ccccc3o2)n1Cc1ccccc1	11	25*	8	0	-4	16
COC(=O)c1ccc2nc(-c3ccco3)c(Cc3ccccc3C(F)(F)F)n2c1	3	34*	-1	0	.	16
O=C1CC(N2CCN(c3ccc(O)cc3)CC2)C(=O)N1Cc1cccs1 (centres undefined)	27	49*	9	-2	9	-1
COC(=O)c1cc(-c2ccc3ccccc3c2)c(=O)n2c1CCC2	-2	-2	6	.	.	.
C=C1C(=O)C23C(O)C1CCC2C12CCCC(C)(COC(C)=O)C1C(O)C3(O)OC2 (centres undefined)	8	31*	5	-2	-3	33*
COc1ccc(CN2CN3Cc4ccccc4C3CS2(=O)=O)cc1 (centres undefined)	-1	3	2	.	.	.
CC(=O)Nc1ccc(NC(=S)Nc2ccccc2)cc1	9	1	2	-3	2	.
Cc1ccc2occ(C3N[C@H](C(=O)O)CS3)c(=O)c2c1 (some centres undefined)	0	50*	3	6	-19	45*
CCCOc1ccc(N2C(=O)CC(NCCc3ccc(S(N)(=O)=O)cc3)C2=O)cc1 (centres undefined)	6	51*	4	2	2	-2
COc1ccc(S[C@]2(C(=O)N3CCCC3)CC(=O)N(C(=O)/C=C/c3ccccc3)[C@@H]2c2ccc(OC)cc2)cc1	-10	8	-5	.	.	.
SMILES	ABHD4 inh	PRMT1 FP inh	SIAE primary	TCR-CD3 inh	HTRA1 inhibitor	PRMT1 inh conf
COc1ccccc1CN(Cc1cc2c(C)ccc(C)c2[nH]c1=O)Cc1nnnn1Cc1ccco1	6	37*	-5	-6	-16	6
CCOC(=O)C1=C(C)N=c2s/c(=C/c3cccc([N+](=O)[O-])c3O)c(=O)n2C1c1ccccc1 (centres undefined)	6	49*	-2	4	11	41*
CCC[C@H]1[C@@H](OC(=O)NCCc2ccccc2)CC[C@@]23CCCN2C(=O)CCC[C@@H]13	-2	1	-3	.	.	.
O=C(N[C@H](Cc1ccccc1)C(=O)NCc1ccccn1)[C@H]1O[C@@H](n2ccc(=O)[nH]c2=O)[C@H](O)[C@@H]1O	-1	-1	-3	-1	.	.
Cn1c(SCC(=O)Nc2ccccc2-c2ccccc2)nnc1-c1ccccc1	-6	2	0	.	.	.
COc1ccc(-n2c(SCC(=O)Nc3ccc(Cl)cc3)nc(O)c(Cc3ccccc3)c2=O)cc1	-28	34*	-1	0	-15	32*
NC(=O)c1cccc2ccccc12	3	-6	0	1	3	.
CC(=O)Nc1ccc(S(=O)(=O)NCCSCc2ccco2)cc1	0	28*	-3	3	-3	61*
Cc1ccc(-c2c(NC(=O)c3cccc(C)c3)nc3ncccn23)cc1	9	-3	0	.	.	.
CCN1C(=O)c2cccc3c(Cl)ccc(c23)C1=O	-8	-5	-11	4	3	.
Cc1c(O)nc(SCC(=O)Nc2nccs2)n(-c2ccccc2F)c1=O	6	28*	3	8	1	18
Cc1ccc(N2C(=O)CC(Sc3ccccc3C(=O)O)C2=O)c([N+](=O)[O-])c1 (centres undefined)	9	63*	5	3	-1	65*
CCOc1ccc(N2C(=O)CC(NCCc3ccncc3)C2=O)cc1 (centres undefined)	0	58*	-2	-2	7	0
COc1ccc(-c2csc(Nc3ccc(S(=O)(=O)Nc4cc(OC)nc(OC)n4)cc3)n2)cc1	27	-2	13	7	2	.
Cc1ccc(N2NC(=O)/C(=C/c3ccc(-c4ccc(Cl)c(C(=O)O)c4)o3)C2=O)cc1	28	5	10	0	5	.
Cn1nnnc1Sc1ncnc2scc(-c3ccccc3C(F)(F)F)c12	-3	39*	-2	3	-16	14
CCC(CC)c1nnc(NC(=O)c2cc(C(=O)OC)cc([N+](=O)[O-])c2)s1	-6	29*	-1	-4	0	20
CN1CCN(c2ccc(-c3csc(N4CCC(C(N)=O)CC4)n3)cc2)CC1	9	-5	6	.	.	.
Cc1ccc(NC(=O)c2sc3nc(N4CCOCC4)c4c(c3c2N)CCCC4)cc1	4	27*	1	2	-23	20
O=C(COc1ccccc1)Nc1nc2ccccc2[nH]1	-4	-1	7	3	0	.
COc1cccc(/C=C2\CC3(OC(=O)c4ccc(Cl)cc4)CCCN2C3)c1 (centres undefined)	-1	-2	-4	.	.	.
